Laboratory results reported in the RNAGym collection of RNA variant scans (doi:10.1126/science.aae0568).
Fewer inactive variants are shown than the library holds.

B1: tRNA (parent)
chain: GUUCCGUUGGCGUAAUGGUAACGCGUCUCCCUCCUAAGGAGAAGACUGCGGGUUCGAGUCCCGUACGGAACG

Variants of: B1
Assay: yeast fitness relative to wild type (ratio to wild type); higher = fitter; tRNA-Arg(CCU), competitive growth, 37 C, YPD
Summary of the method: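 Genotype frequency changes were the basis for Darwinian fitness relative to wild type. The frequencies came from 100-nucleotide paired-end sequencing of gene amplicons from the start population and each end population of pooled yeast strains with tRNA-Arg(CCU) gene variants at the native locus. Competition ran in YPD at 37°C for 24 hours in six replicates, genotypes needed ≥ 100 starting reads, and estimates < 0.5 were set to 0.5.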

Row | Variant | yeast fitness
1 | GUUCCGUUGGCGUAAUGGUAACGCGUCUCCGACCUAAGGAGAAGACUGUGGGUUCGAGUCCAGUACGGAACG [C31G U32A C49U C62A] | ≤ 0.5
2 | GUUCCGUUGGCGUAAUGGUAACGCGUCUCCGUCCUAAGGAGAAGACUGCGGGAUCGAGUCCCGUACGGAACG [C31G U53A] | 0.694
3 | GUUCCGUUGGCGUAAUGGUAACGCGUCUCCGGUCUAAGGAGAAGACUGCGGGUUCGAGUCCCGUACGGAGCG [C31G U32G C33U A70G] | ≤ 0.5
4 | GUUCCGUUGGCGUAAUGGUAACGCGUCUCCGACCUAAGGAGAAGACUGCGGGUUCGAGUCCCGUACGGAACG [C31G U32A] | 0.766
5 | GUUCCGUUGGCGUAAUGGUAACGCGUCUCCGGCCUAAGGAGAAGACUGCGGGUUCGAGUCCCGUACGGAACG [C31G U32G] | 0.556
6 | GUUCCGUUGGCGUAAUGGUAACGCGUCUCCUUCCUUAGGAGAAGCCUGCGGGUUCGAGUCCUGUACGGAACG [C31U A36U A45C C62U] | ≤ 0.5
7 | GUUCCGUUGGCGUAAUGGUAACGCGUCUCCUUCCUGAGGAGAAGACUGCGGGUUCGUGUCCCGUACGGAACG [C31U A36G A57U] | ≤ 0.5
8 | GUUCCGUUGGCGUAAUGGUAACGCGUCUCCGUCCUAAGGAGAAGACUGCGGGUUCGAAUCCCGUACGGAACG [C31G G58A] | 0.785
9 | GUUCCGUUGGCGUAAUGGUAACGCGUCUCCUUCCUUAGGAGAAGCGUCCGGGUUCGAGUCCCGUACGGAACG [C31U A36U A45C C46G G48C] | 0.53
10 | GUUCCGUUGGCGUAAUGGUAACGCGUCUCCGUCCUAAGGAGAAGACUGCGGGUUCCAGUCCCGUACGGAACG [C31G G56C] | 0.632
11 | GUUCCGUUGGCGUAAUGGUAACGCGUCUCCGCCCUAUGGAGAAGACUGCGGGUUCGAGUCCCGUACGGCACG [C31G U32C A37U A69C] | ≤ 0.5
12 | GUUCCGUUGGCGUAAUGGUAACGCGUCUCCUUCCUAAGGAGAAGACUGCGGGUUCGAGUCCCGUACGGAACG [C31U] | 0.986
13 | GUUCCGUUGGCGUAAUGGUAACGCGUCUCCUUCCUAGGGAGAAGACUGCGGGUUCGAGUCCCGUACGGAACG [C31U A37G] | 0.69
14 | GUUCCGUUGGCGUAAUGGUAACGCGUCUCCUUCCUAUGGAGAAGACUGCGGGUUCGAGUCCCGUACGGAACG [C31U A37U] | 0.744
15 | GUUCCGUUGGCGUAAUGGUAACGCGUCUCCUUCCUAAGGGGAAGACUGCGGGUUCGAGUCGCGUACGGAACG [C31U A40G C61G] | ≤ 0.5
16 | GUUCCGUUGGCGUAAUGGUAACGCGUCUCCUUCCUAAGGAGUAGACUGCGGGUUCGAGUCCCGUACGGAACG [C31U A42U] | 0.957
17 | GUUCCGUUGGCGUAAUGGUAACGCGUCUCCUUCCUAAGGUGAAGACUGCGGGUUCGAGUCCCGUAAGGAACG [C31U A40U C66A] | ≤ 0.5
18 | GUUCCGUUGGCGUAAUGGUAACGCGUCUCCGUCCUAAGGAGAAGACUGCGGGUUCGAGUCCCGUACCGAACG [C31G G67C] | 0.888
19 | GUUCCGUUGGCGUAAUGGUAACGCGUCUCCGUCCUAAGGAGAAGACUGCGGGUUCGAGUCCCGUACAGAACG [C31G G67A] | 0.859

Row | Variant | yeast fitness
20 | GUUCCGUUGGCGUAAUGGUAACGCGUCUCCGUCCUAAGGAGAAGACUGCGGGUUCGAGCCCCGUACGGAACG [C31G U59C] | 0.871
21 | GUUCCGUUGGCGUAAUGGUAACGCGUCUCCGUCCUAAGGAGAAGACUGCGGGUUCGAGGCCCGUACGGAACG [C31G U59G] | 0.734
22 | GUUCCGUUGGCGUAAUGGUAACGCGUCUCCUUCCUCAGGAGAAGCCUGCGGGUUCGAGUCGCGUACGGAACG [C31U A36C A45C C61G] | ≤ 0.5
23 | GUUCCGUUGGCGUAAUGGUAACGCGUCUCCUUCCUAUGGAGAAGAAUGAGGGUUAGAGUCCCGUAGGGAACG [C31U A37U C46A C49A C55A C66G] | 0.663
24 | GUUCCGUUGGCGUAAUGGUAACGCGUCUCCUUCCUAAGGGGAAGACUGCGGGUUCGAGUCCCGUACGGAACG [C31U A40G] | 0.786
25 | GUUCCGUUGGCGUAAUGGUAACGCGUCUCCUUCCUAAGGUGAAGACUGCGGGUUCGAGUCCCGUACGGAACG [C31U A40U] | 0.975
26 | GUUCCGUUGGCGUAAUGGUAACGCGUCUCCUUCCUAAGGCGAAGACUGCGGGUUCGAGUCCCGUACGGAACG [C31U A40C] | 0.937
27 | GUUCCGUUGGCGUAAUGGUAACGCGUCUCCUUCCUAAGGGGCAAUCUGCGGGUUCGAGUCCCGUACGGAACG [C31U A40G A42C G44A A45U] | ≤ 0.5
28 | GUUCCGUUGGCGUAAUGGUAACGCGUCUCCUUCCUUAGGAGAAGACUGCGGGUUCGAGUCCCGUACGGAACG [C31U A36U] | 0.591
29 | GUUCCGUUGGCGUAAUGGUAACGCGUCUCCUUCCUGAGGAGAAGACUGCGGGUUCGAGUCCCGUACGGAACG [C31U A36G] | 0.857
30 | GUUCCGUUGGCGUAAUGGUAACGCGUCUCCUUCCUACGGAGAAGACUGCGGGUUCGAGUCCCAUACGGAACG [C31U A37C G63A] | ≤ 0.5
31 | GUUCCGUUGGCGUAAUGGUAACGCGUCUCCUUCCUAUGGAGAAGACUGCGGGUUCGAGUGCCGUACGGAACG [C31U A37U C60G] | ≤ 0.5
32 | GUUCCGUUGGCGUAAUGGUAACGCGUCUCCGUCCUAAGGAGAAGACUGCGGGUUCGAGUCCCGUACUGCACG [C31G G67U A69C] | 0.526
33 | GUUCCGUUGGCGUAAUGGUAACGCGUCUCCUUCCUAAGGGGAAGACUGCGGGUUCGAGUCCCAUACGGAUCG [C31U A40G G63A A70U] | ≤ 0.5
34 | GUUCCGUUGGCGUAAUGGUAACGCGUCUCCUUCCUAAGGUGAAGACUGCGGGUUCGAGUCCCGUACGGAUCG [C31U A40U A70U] | 0.7
35 | GUUCCGUUGGCGUAAUGGUAACGCGUCUCCUUCCUUAGGAGAAGACUGCGGGUUCGAGUCCCGUACGGCACG [C31U A36U A69C] | 0.591
36 | GUUCCGUUGGCGUAAUGGUAACGCGUCUCCUUCCUACGGAGAUGACUGCCGGUUCGGGUCCCGUACGGAACG [C31U A37C A43U G50C A57G] | 0.586
37 | GUUCCGUUGGCGUAAUGGUAACGCGUCUCCUUCCUCAAGAGAAGACUGCGGGUUCGAGUCCCGUACGGAACG [C31U A36C G38A] | 0.558
38 | GUUCCGUUGGCGUAAUGGUAACGCGUCUCCGUCCUAAGGAGAAGACUGCGGCUUCGAGUCCCGUACGGAACG [C31G G52C] | 0.531
